Calb FLC = C. albicans growth inhibition with fluconazole, primary screen, CaCi-2 strain, Alamar Blue fluorescence | C. albicans CaCi-2 (fluconazole-resistant clinical isolate) + fluconazole, 48 h | growth inhibition, % (concentration not given with the values) | hit rate 0.57% among 300,000 | AID 1979, 2009;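 active = growth inhibition above about 58% in most replicates, limit read from the data, passing the limit was not always enough; inconclusive = exactly half the replicates above a set limit; inactive = most replicates below a set limit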;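 note: all wells also contain fluconazole at 8 µg/ml as a sub-toxic cotreatment; 0% = median of DMSO wells and 100% = median of geldanamycin control wells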
T cruzi repl = inhibitors of intracellular T. cruzi growth, primary screen, luminescence, NIH3T3 host cells. T. cruzi beta-gal in NIH3T3, 90 h. inhibition, % (concentration not given with the values). hit rate 1.4% among 300,000;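 active = mean inhibition across valid replicates above about 55%, limit read from the data; inconclusive = mean below that limit but half or more replicates reach it; inactive = mean below it, under half of replicates reach it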;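 note: signal also drops with host cell toxicity which is not excluded here; 0% = plate median of DMSO wells and 100% = zero luminescence signal; higher percent means less beta-gal luminescence so fewer parasites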
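compound dosing = single 50 nL compound addition per well in DMSO | material = NIH/3T3 host cells with β-galactosidase reporter T. cruzi | input = 5,000 host fibroblasts per well | timing = ≥90 h infection period, 3 h prior cell attachment | read-out basis = percent inhibition of parasite-derived β-gal signal | detection = GalScreen β-gal luminescence, detergent lysis, 60 min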
PolyA inh = polyadenylation inhibitors in yeast reporter cells, primary screen, luminescence, S. cerevisiae; activity score, % at 12 µM; S. cerevisiae SKY197-pL101 polyadenylation reporter, beta-gal luminescence; efflux-impaired pdr1/pdr3 knockout yeast; score 100 = 6 SD above DMSO; hit rate 0.02% among 300,000;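 active = lowest replicate activity score at least 50, where 100 means six control SD above control mean; inconclusive = lowest score under 50 but half or more replicates reach 50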;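 note: yeast exposed to compound for 9 h at 30 °C; higher score means more reporter readthrough which indicates perturbed polyadenylation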
NALP3 yeast inh = NALP3 inflammasome inhibitors in reconstituted yeast, primary screen, luminescence, uHTS; inhibition, % at 10 µM; AID 2825, 2010; hit rate 0.39% among 330,000; Yeast reconstituted NLRP3/ASC/caspase-1, beta-gal luminescence, 24 h;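 active = inhibition of 50% or more; inactive = inhibition below 50%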;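 note: plate controls were induced DMSO wells for no effect and uninduced yeast grown without galactose for full effect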
L major viab = Leishmania major promastigote growth inhibition, primary screen | inhibition, % at 10 µM | hit rate 9% among 200,000 | Leishmania major promastigotes, resazurin fluorescence viability; in the data active = inhibition above about 50%;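 note: promastigotes grown with compound for 44 hours at 28 °C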
NALP1 yeast inh = NALP1 inflammasome inhibitors in reconstituted yeast, colorimetric, S. cerevisiae, triplicate retest; S. cerevisiae NALP1/ASC/caspase-1 growth, X-gal OD620, 72 h; inhibition, % at 10 µM; hit rate 0.61% among 280,000; in the data active = inhibition mostly above about 24%, no sharp cut-off; inactive = mostly below about 32%
* = called active by the depositor; ? = inconclusive; nt = not tested or not shown. Shown is part of a subset that was picked to be rich in hits.

SMILES	Calb FLC	T cruzi repl	PolyA inh	NALP3 yeast inh	L major viab	NALP1 yeast inh
CCCCCCCCCCOC(=O)Cn1c(COc2ccccc2)[n+](C)c2ccccc21	41.0	72.6*	-0.3	16.4	nt	22.5
Cc1cc(C)c2nc(N3CCC(C(=O)NCCCN4CCCCC4)CC3)sc2c1	42.4	14.9	2.6	-11.5	97.4*	-17.1
COc1cccc(Cn2cc(N)cn2)c1	32.1	-1.9	-4.8	19.2	98.4*	-3.4
O=C(CC1NC(=S)NC1=O)c1ccc(Cl)cc1 (configuration not stated)	-3.2	-11.0	-12.6	-6.1	nt	nt
COCc1cc(C)nc(N2CCN(Cc3ccccc3)CC2)c1C#N	-4.6	5.6	11.3	10.0	-0.7	41.3*
COc1ccc(CCC(C)NCC2CCCCC2)cc1 (configuration not stated)	-26.8	-4.9	?	20.1	86.6*	31.4
c1ccc(COc2ccc(OCCCCN3CCCCC3)cc2)cc1	-3.9	38.1	-11.2	45.1	100.4*	-0.5
COc1ccc(-n2c(Cc3cccn3C)nnc2SCC(=O)NCCc2ccccc2)cc1	5.1	-15.3	-10.9	1.3	-5.8	15.6
CC(Sc1nnc(C2CCCCC2)n1N)C(=O)NCc1ccc2c(c1)OCO2 (configuration not stated)	-8.5	0.6	3.9	-8.2	-2.5	11.8
COc1ccc(C(=O)/C=C/c2ccc(OC)c(COc3ccccc3F)c2)cc1	0.1	2.0	10.3	18.5	44.9	27.1
COCCCn1c(SCc2ccccc2)nc2cc(OC)c(OC)cc2c1=N	15.7	56.3*	9.8	5.2	64.2*	3.7
CCOC(=O)N1CCN(S(=O)(=O)c2ccc(C(=O)NNc3nc4c(C)cc(C)cc4s3)cc2)CC1	29.2	40.0	7.6	9.3	88.1*	27.3
COc1ccccc1N1CCN(C(=O)Nc2cccc(Cl)c2)CC1	1.0	-4.2	-6.2	16.6	77.5*	9.0
O=C(Cn1c(=O)oc2cc(S(=O)(=O)N3CCCCCC3)ccc21)NC1CCCCC1	1.2	8.9	-0.1	4.4	-10.6	1.8
Nc1ccc(Nc2ccc([N+](=O)[O-])cc2[N+](=O)[O-])cc1	2.0	19.0	-2.3	30.9	14.7	-2.1
COc1ccccc1C(=O)NCCC(=O)OCC(=O)Nc1ccc(S(N)(=O)=O)cc1	nt	nt	nt	-6.4	nt	nt
COc1ccc(CN(CC2CCC(C(=O)O)CC2)C(=S)Nc2cccc(C)c2)cc1 (configuration not stated)	?	-0.2	20.6	5.8	2.9	-6.2
Cc1sc2ncnc(NC3CCN(Cc4ccccc4)CC3)c2c1C	33.9	58.2*	7.0	9.7	37.8	-19.0
COc1ccc(C(=O)/C=C/c2ccccc2OC)c(OC(=O)c2ccc([N+](=O)[O-])cc2)c1	-5.4	-11.8	-9.9	9.6	56.3*	nt
CCC(C)(C)n1nnnc1C(c1cccnc1)N1CCN(c2cccc(C(F)(F)F)c2)CC1 (configuration not stated)	-1.5	61.6*	19.9	7.5	94.7*	4.4
O=c1cc(CN2CCN(c3ccccn3)CC2)nc2sccn12	-6.4	-1.2	5.2	-3.1	0.8	13.9
Cc1ccc(-c2csc(NC(=O)c3ccc(S(=O)(=O)N4CCc5ccccc54)cc3)n2)cc1	-3.8	24.9	-9.9	23.9	100.0*	20.5
CN1CCN(CCCNC(=O)c2ccc(/C=C3\Sc4ccccc4N(Cc4ccc(F)cc4)C3=O)cc2)CC1	70.8	?	-12.5	nt	100.3*	22.6
CC1CCC2(CC1)NC(=S)N(c1ccccc1)N2 (configuration not stated)	nt	3.2	0.1	12.2	79.4*	3.6
COc1ccc(CCNC(=O)c2ccc(Cl)c(S(=O)(=O)N(C)c3ccccc3)c2)cc1	-0.4	8.6	29.3	20.8	98.1*	-14.0
SMILES	Calb FLC	T cruzi repl	PolyA inh	NALP3 yeast inh	L major viab	NALP1 yeast inh
O=C(Nc1nnc(SCc2ccc(F)cc2)s1)c1ccccn1	103.1*	41.8	-49.5	41.0	98.8*	-14.3
CC(C)CCNC(=O)Cn1c(NCCC(C)C)nc2c1c(=O)n(C)c(=O)n2C	-1.1	-19.2	5.9	10.3	1.4	nt
CCOC(=O)C1CCCN(c2ccc(NC(=O)c3snc4c(=O)[nH]c(C)nc34)cc2)C1 (configuration not stated)	-3.3	5.4	-2.0	18.9	-2.4	28.9
CC1CCN(Cc2c(O)ccc3c(=O)c(-c4nc5ccccc5s4)c(N)oc23)CC1	-7.4	27.8	15.0	29.1	60.3*	19.9
CN(C)S(=O)(=O)c1ccc(Cl)c(NC(=O)C2CCN(S(=O)(=O)c3cccs3)CC2)c1	nt	nt	nt	17.0	nt	nt
Oc1ccc(NCc2cccc(OCc3ccccc3)c2)cc1	-2.9	-5.9	-0.4	14.7	7.2	-1.3
O=C(CSc1nccc(=O)[nH]1)Nc1cc(C(F)(F)F)ccc1N1CCOCC1	-19.1	-10.6	-3.5	-5.9	nt	5.9
CCOC(=O)c1cc(C#N)c(N2CCN(C)CC2)nc1-c1ccccc1	-30.9	56.9*	-0.4	8.8	89.2*	28.8
Cc1ccc(S(=O)(=O)N(C)CC(=O)Nc2ccccc2N2CCCC2)cc1	nt	nt	nt	14.0	nt	nt
C=CCN(CC=C)C(=S)NC(=O)c1ccc(-c2ccccc2)cc1	-10.9	55.3*	-7.1	35.9	6.7	38.9*
COc1ccc(-c2[nH]c(-c3ccc(F)cc3)nc2SCC(=O)NC2CCCC2)cc1	27.9	19.0	-5.3	15.6	76.5*	21.8
O=C(Nc1ccccc1)c1cc(S(=O)(=O)N2CCCCC2)ccc1N1CCOCC1	nt	nt	nt	-5.3	nt	nt
CCOC(=O)Cc1csc(NC(=O)Cc2ccc(Cl)cc2)n1	-9.9	1.8	-6.6	25.6	nt	2.1
CC1(C)CC(N2CCCCC2)=CC(=[N+]2CCCCC2)C1	-9.0	77.1*	2.3	9.2	100.1*	13.0
Cc1c(C(=O)OCC(=O)N(C)c2ccccc2)oc2ccccc12	12.4	1.8	-14.8	25.3	nt	5.6
Clc1cccc(CN2CCc3c([nH]c4ccccc34)C2)c1	0.4	58.9*	-8.9	8.1	nt	28.0
O=C(/C=C/c1ccccc1)c1ccc(NC2=NCCCS2)cc1	nt	nt	nt	nt	100.2*	33.0
CCSc1ccccc1C(=O)Nc1ccc(S(=O)(=O)NC(C)=O)cc1	1.3	2.8	-0.7	20.7	-6.7	14.1
COc1ccc(C(CCN)Cc2ccccc2)cc1 (configuration not stated)	-14.5	89.4*	-7.2	-1.1	51.2*	6.2
CCC1(c2ccc(F)cc2)NC(=O)N(CC(=O)N2CCN(C(=O)c3cccs3)CC2)C1=O (configuration not stated)	nt	nt	nt	2.0	nt	nt

High-throughput results deposited in PubChem BioAssay by several laboratories.
